Laboratory results published in ChEMBL document CHEMBL1127457, “Nonpeptide renin inhibitors with good intraduodenal bioavailability and efficacy in dog” (J Med Chem, 1994).

Tests used:
[1] = Partition coefficient (logD6.5); conditions: octanol/water, pH 6.5
[2] = Partition coefficient (logD7.4); conditions: octanol/water, pH 7.4
[3] = molecular target: T1, Renin (Homo sapiens, UniProt P00797); test: Tested in vitro for its ability to inhibit the human plasma renin at pH of 7.4; assay type: cell-free
T1 sequence (P00797 whole entry): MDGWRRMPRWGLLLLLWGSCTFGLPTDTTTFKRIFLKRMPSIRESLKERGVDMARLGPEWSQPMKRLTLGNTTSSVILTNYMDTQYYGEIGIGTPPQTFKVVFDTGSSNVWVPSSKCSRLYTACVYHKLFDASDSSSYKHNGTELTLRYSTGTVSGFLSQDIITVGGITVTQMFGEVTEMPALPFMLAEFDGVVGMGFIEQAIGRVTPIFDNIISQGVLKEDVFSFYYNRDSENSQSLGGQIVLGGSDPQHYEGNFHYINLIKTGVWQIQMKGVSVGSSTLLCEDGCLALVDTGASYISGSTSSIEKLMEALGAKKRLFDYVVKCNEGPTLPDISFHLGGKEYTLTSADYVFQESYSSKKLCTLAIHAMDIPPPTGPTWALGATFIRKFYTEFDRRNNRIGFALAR

[4] = molecular target: T1, Renin; test: Tested in vitro for its ability to inhibit the human plasma renin; assay type: cell-free
In short: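 IC50 against renin in plasma from the named species (dog, ferret, human, rat); single determination in most cases.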

[5] = Average area under curve for the compound at 10 mg/kg dose after intraduodenal administration to rat; conditions: in vivo
[6] = Average area under curve for the compound at 1 mg/kg dose after intravenous administration to rat; conditions: in vivo
[7] = Oral bioavailability in rat; conditions: in vivo, intraduodenal, 10 mg/kg
[8] = Average peak plasma concentration of compound after 10 mg/kg intraduodenal administration to rat; conditions: plasma
[9] = Average peak plasma concentration of compound after 1 mg/kg intravenous administration to rat; conditions: plasma

SMILES | logD [1] | logD [2] | IC50 [3] [nM] | IC50 [4] [nM] | other results
CCCC[C@H](O[C@@H](Cc1ccccc1)C(=O)N1CCC(OCOC)CC1)C(=O)N[C@@H](CC1CCCCC1)[C@@H](O)C[C@H](C(=O)NCCCNCCO)C(C)C | 2.5 | 1.8 | 6 |  | 
CCCC[C@H](O[C@@H](Cc1ccccc1)C(=O)N1CCC(OCOC)CC1)C(=O)N[C@@H](CC1CCCCC1)[C@@H](O)C[C@H](C(=O)NCCCNC(=O)OCc1ccccc1)C(C)C |  |  | 4.3 |  | 
CCCC[C@H](N[C@@H](Cc1ccccc1)C(=O)N1CCC(OCOC)CC1)C(=O)N[C@@H](CC1CCCCC1)[C@@H](O)C[C@H](C(=O)NCC(=O)OCc1ccccc1)C(C)C |  |  |  | 21 | 
CCCC[C@H](N[C@@H](Cc1ccccc1)C(=O)N1CCC(OCOC)CC1)C(=O)N[C@@H](CC1CCCCC1)[C@@H](O)C[C@H](C(=O)NCCN)C(C)C |  |  |  | 9.7 | 
CCCC[C@H](O[C@@H](Cc1ccccc1)C(=O)N1CCC(OCOC)CC1)C(=O)N[C@@H](CC1CCCCC1)[C@@H](O)C[C@H](C(=O)NCC/N=C(\NC#N)SC)C(C)C | > 5 | > 5 | 9.2 |  | 
CCCC[C@H](O[C@@H](Cc1ccccc1)C(=O)N1CCC(OCOC)CC1)C(=O)N[C@@H](CC1CCCCC1)[C@@H](O)C[C@H](C(=O)NCCCNC(=NC#N)SC)C(C)C |  |  |  | 1.3 | 
CCCC[C@H](O[C@@H](Cc1ccccc1)C(=O)N1CCC(OCOC)CC1)C(=O)N[C@@H](CC1CCCCC1)[C@@H](O)C[C@H](C(=O)NCCC/N=C(/NC)NC#N)C(C)C | 4.4 | 4.4 | 1.3 |  | 
CCCC[C@H](N[C@@H](Cc1ccccc1)C(=O)N1CCC(OCOC)CC1)C(=O)N[C@@H](CC1CCCCC1)[C@@H](O)C[C@H](C(=O)NCCC1CCCCC1)C(C)C | > 5 | > 5 |  | 40 | AUC [5]: 37 ng·h/mL; AUC [6]: 82 ng·h/mL; bioavailability [7]: 4%; Cmax [8]: 30 ng/mL; Cmax [9]: 140 ng/mL
CCCC[C@H](N[C@@H](Cc1ccccc1)C(=O)N1CCC(OCOC)CC1)C(=O)N[C@@H](CC1CCCCC1)[C@@H](O)C[C@H](C(=O)NCC(=O)O)C(C)C | 2.3 | 2.8 |  | 12 | 
CCCC[C@H](O[C@@H](Cc1ccccc1)C(=O)N1CCC(OCOC)CC1)C(=O)N[C@@H](CC1CCCCC1)[C@@H](O)C[C@H](C(=O)NCCNC(=O)OCc1ccccc1)C(C)C |  |  | 11 |  | 
CCCC[C@H](O[C@@H](Cc1ccccc1)C(=O)N1CCC(OCOC)CC1)C(=O)N[C@@H](CC1CCCCC1)[C@@H](O)C[C@H](C(=O)NCC(C)(C)N1CCOCC1)C(C)C | > 5 | > 5 | 5.9 |  | 
CCCC[C@H](N[C@@H](Cc1ccccc1)C(=O)N1CCC(OCOC)CC1)C(=O)N[C@@H](CC1CCCCC1)[C@@H](O)C[C@H](C(=O)NCCC(=O)O)C(C)C |  |  |  | 8.4 | 
CCCC[C@H](N[C@@H](Cc1ccccc1)C(=O)N1CCC(OCOC)CC1)C(=O)N[C@@H](CC1CCCCC1)[C@@H](O)C[C@H](C(=O)NCCNc1n[nH]c(N)n1)C(C)C | 4.1 | 4.2 |  | 6.1 | AUC [5]: 94.8 ng·h/mL; AUC [6]: 318 ng·h/mL; bioavailability [7]: 2%; Cmax [8]: 190 ng/mL; Cmax [9]: 810 ng/mL
CCCC[C@H](N[C@@H](Cc1ccccc1)C(=O)N1CCC(OCOC)CC1)C(=O)N[C@@H](CC1CCCCC1)[C@@H](O)C[C@H](C(=O)NCCC(=O)OCc1ccccc1)C(C)C |  |  |  | 23 | 
CCCC[C@H](N[C@@H](Cc1ccccc1)C(=O)N1CCC(OCOC)CC1)C(=O)N[C@@H](CC1CCCCC1)[C@@H](O)C[C@H](C(=O)NCCCN)C(C)C | 2.7 | 3.3 |  | 9.5 | 
CCCC[C@H](O[C@@H](Cc1ccccc1)C(=O)N1CCC(OCOC)CC1)C(=O)N[C@@H](CC1CCCCC1)[C@@H](O)C[C@H](C(=O)NCCNC(N)=NC#N)C(C)C | > 5 | > 5 | 1.8 |  | 
CCCC[C@H](N[C@@H](Cc1ccccc1)C(=O)N1CCC(OCOC)CC1)C(=O)N[C@@H](CC1CCCCC1)[C@@H](O)C[C@H](C(=O)NCCNCCO)C(C)C |  |  |  | 11 | 
CCCC[C@H](O[C@@H](Cc1ccccc1)C(=O)N1CCC(OCOC)CC1)C(=O)N[C@@H](CC1CCCCC1)[C@@H](O)C[C@H](C(=O)NCCNc1noc(N)n1)C(C)C | 4.5 | 4.4 | 3.1 |  | 
CCCC[C@H](O[C@@H](Cc1ccccc1)C(=O)N1CCC(OCOC)CC1)C(=O)N[C@@H](CC1CCCCC1)[C@@H](O)C[C@H](C(=O)NCCCCN1CCOCC1)C(C)C |  |  | 3.3 |  | 
CCCC[C@H](N[C@@H](Cc1ccccc1)C(=O)N1CCC(OCOC)CC1)C(=O)N[C@@H](CC1CCCCC1)[C@@H](O)C[C@H](C(=O)NCCCNCCO)C(C)C | 2.9 | 3.5 |  | 7.9 | 
CCCC[C@H](N[C@@H](Cc1ccccc1)C(=O)N1CCC(OCOC)CC1)C(=O)N[C@@H](CC1CCCCC1)[C@@H](O)C[C@H](C(=O)NCC(C)(C)NCCO)C(C)C |  |  |  | 6.3 | AUC [5]: 66.3 ng·h/mL; AUC [6]: 477 ng·h/mL; bioavailability [7]: 1%; Cmax [8]: 80 ng/mL; Cmax [9]: 3480 ng/mL
CCCC[C@H](N[C@@H](Cc1ccccc1)C(=O)N1CCC(OCOC)CC1)C(=O)N[C@@H](CC1CCCCC1)[C@@H](O)C[C@H](C(=O)NCC[N+]1([O-])CCOCC1)C(C)C |  |  |  | 8.4 | 
CCCC[C@H](N[C@@H](Cc1ccccc1)C(=O)N1CCC(OCOC)CC1)C(=O)N[C@@H](CC1CCCCC1)[C@@H](O)C[C@H](C(=O)NCCNC(=O)OCc1ccccc1)C(C)C |  |  |  | 17 | 
CCCC[C@H](N[C@@H](Cc1ccccc1)C(=O)N1CCC(OCOC)CC1)C(=O)N[C@@H](CC1CCCCC1)[C@@H](O)C[C@H](C(=O)NCC(C)(C)N)C(C)C |  |  |  | 12 | 
CCCC[C@H](O[C@@H](Cc1ccccc1)C(=O)N1CCC(OCOC)CC1)C(=O)N[C@@H](CC1CCCCC1)[C@@H](O)C[C@H](C(=O)NCCCNC(N)=NC#N)C(C)C | 4.6 | 4.5 | 1.5 |  | 

Further lines, with some results ahead:

logD [1] | logD [2] | IC50 [3] [nM] | IC50 [4] [nM] | SMILES | other results
 |  | 4.3 |  | CCCC[C@H](O[C@@H](Cc1ccccc1)C(=O)N1CCC(OCOC)CC1)C(=O)N[C@@H](CC1CCCCC1)[C@@H](O)C[C@H](C(=O)NCCCCN)C(C)C | 
 |  | 2.8 |  | CCCC[C@H](O[C@@H](Cc1ccccc1)C(=O)N1CCC(OCOC)CC1)C(=O)N[C@@H](CC1CCCCC1)[C@@H](O)C[C@H](C(=O)NCCNC(N)=O)C(C)C | 
3.9 | 4 | 1.1 |  | CCCC[C@H](O[C@@H](Cc1ccccc1)C(=O)N1CCC(OCOC)CC1)C(=O)N[C@@H](CC1CCCCC1)[C@@H](O)C[C@H](C(=O)NCCNc1n[nH]c(N)n1)C(C)C | 
 |  | 2.6 |  | CCCC[C@H](O[C@@H](Cc1ccccc1)C(=O)N1CCC(OCOC)CC1)C(=O)N[C@@H](CC1CCCCC1)[C@@H](O)C[C@H](C(=O)NCCNC(C)=O)C(C)C | 
 |  | 12 |  | CCCC[C@H](O[C@@H](Cc1ccccc1)C(=O)N1CCC(OCOC)CC1)C(=O)N[C@@H](CC1CCCCC1)[C@@H](O)C[C@H](C(=O)NCCC(=O)OCC)C(C)C | 
 |  | 8.4 |  | CCCC[C@H](O[C@@H](Cc1ccccc1)C(=O)N1CCC(OCOC)CC1)C(=O)N[C@@H](CC1CCCCC1)[C@@H](O)C[C@H](C(=O)NCc1nn[nH]n1)C(C)C | 
 |  | 2 |  | CCCC[C@H](O[C@@H](Cc1ccccc1)C(=O)N1CCC(OCOC)CC1)C(=O)N[C@@H](CC1CCCCC1)[C@@H](O)C[C@H](C(=O)NCCCNC(N)=O)C(C)C | 
2.4 | 1.8 | 4.5 |  | CCCC[C@H](O[C@@H](Cc1ccccc1)C(=O)N1CCC(OCOC)CC1)C(=O)N[C@@H](CC1CCCCC1)[C@@H](O)C[C@H](C(=O)NCCCN)C(C)C | 
2.7 | 3.5 | 4.7 |  | CCCC[C@H](O[C@@H](Cc1ccccc1)C(=O)N1CCC(OCOC)CC1)C(=O)N[C@@H](CC1CCCCC1)[C@@H](O)C[C@H](C(=O)NCC(C)(C)N)C(C)C | 
4.3 | 4.3 | 2.4 |  | CCCC[C@H](O[C@@H](Cc1ccccc1)C(=O)N1CCC(OCOC)CC1)C(=O)N[C@@H](CC1CCCCC1)[C@@H](O)C[C@H](C(=O)NCCCNC(C)=O)C(C)C | 
 |  | 2.5 |  | CCCC[C@H](O[C@@H](Cc1ccccc1)C(=O)N1CCC(OCOC)CC1)C(=O)N[C@@H](CC1CCCCC1)[C@@H](O)C[C@H](C(=O)NCCCNC(N)=S)C(C)C | 
4.3 | 4.2 | 1.7 |  | CCCC[C@H](O[C@@H](Cc1ccccc1)C(=O)N1CCC(OCOC)CC1)C(=O)N[C@@H](CC1CCCCC1)[C@@H](O)C[C@H](C(=O)NCCCNc1nnc(N)[nH]1)C(C)C | 
 |  | 3.9 |  | CCCC[C@H](O[C@@H](Cc1ccccc1)C(=O)N1CCC(OCOC)CC1)C(=O)N[C@@H](CC1CCCCC1)[C@@H](O)C[C@H](C(=O)NCCN)C(C)C | 
1.9 | 2.8 |  | 6.8 | CCCC[C@H](O[C@@H](Cc1ccccc1)C(=O)N1CCC(OCOC)CC1)C(=O)N[C@@H](CC1CCCCC1)[C@@H](O)C[C@H](C(=O)NCCC(=O)O)C(C)C | 
> 5 | > 5 | 2.2 |  | CCCC[C@H](O[C@@H](Cc1ccccc1)C(=O)N1CCC(OCOC)CC1)C(=O)N[C@@H](CC1CCCCC1)[C@@H](O)C[C@H](C(=O)NCCNC(N)=S)C(C)C | 
